Experiments:
Format in all cases: cell-based
[1] = biological target: 5-hydroxytryptamine receptor 7 (Homo sapiens, UniProt P34969); assay: Displacement of [3H]-5-CT from human 5-HT7b receptor expressed in HEK293 cells after 1 hr
[2] = biological target: T1, 5-hydroxytryptamine receptor 1A (Homo sapiens, UniProt P08908); assay: Displacement of [3H]-8-OH-DPAT from human 5-HT1A receptor expressed in HEK293 cells after 1 hr
T1 sequence (P08908 whole entry): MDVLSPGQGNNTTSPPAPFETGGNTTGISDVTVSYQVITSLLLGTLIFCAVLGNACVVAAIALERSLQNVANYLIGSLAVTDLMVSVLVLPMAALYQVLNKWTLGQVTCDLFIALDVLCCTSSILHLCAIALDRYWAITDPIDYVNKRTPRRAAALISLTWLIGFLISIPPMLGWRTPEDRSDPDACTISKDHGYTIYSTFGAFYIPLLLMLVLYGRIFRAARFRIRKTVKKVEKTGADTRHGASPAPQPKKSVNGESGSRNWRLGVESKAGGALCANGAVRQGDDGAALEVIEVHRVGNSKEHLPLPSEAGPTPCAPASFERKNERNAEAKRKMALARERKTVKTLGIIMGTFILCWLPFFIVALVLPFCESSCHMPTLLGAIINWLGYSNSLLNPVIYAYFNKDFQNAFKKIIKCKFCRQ
In short: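 Membranes from stably transfected HEK293 cells (human 5-HT1A), homogenized in 50 mM Tris–HCl, 0.1 mM EDTA, 4 mM MgCl2, 10 µM pargyline, 0.1% ascorbate; incubated 1 h at room temperature, then rapid filtration and radioactivity counting. Nonspecific binding with 10 µM 5-HT.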

[3] = biological target: 5-hydroxytryptamine receptor 6 (Homo sapiens, UniProt P50406); assay: Displacement of [3H]-LSD from human 5-HT6 receptor expressed in HEK293 cells after 1 hr
D(2) dopamine receptor = D(2) dopamine receptor (Homo sapiens, UniProt P14416); assay: Binding affinity to human dopamine D2L receptor expressed in HEK293 cells after 1 hr
Chain of D(2) dopamine receptor (P14416 whole entry): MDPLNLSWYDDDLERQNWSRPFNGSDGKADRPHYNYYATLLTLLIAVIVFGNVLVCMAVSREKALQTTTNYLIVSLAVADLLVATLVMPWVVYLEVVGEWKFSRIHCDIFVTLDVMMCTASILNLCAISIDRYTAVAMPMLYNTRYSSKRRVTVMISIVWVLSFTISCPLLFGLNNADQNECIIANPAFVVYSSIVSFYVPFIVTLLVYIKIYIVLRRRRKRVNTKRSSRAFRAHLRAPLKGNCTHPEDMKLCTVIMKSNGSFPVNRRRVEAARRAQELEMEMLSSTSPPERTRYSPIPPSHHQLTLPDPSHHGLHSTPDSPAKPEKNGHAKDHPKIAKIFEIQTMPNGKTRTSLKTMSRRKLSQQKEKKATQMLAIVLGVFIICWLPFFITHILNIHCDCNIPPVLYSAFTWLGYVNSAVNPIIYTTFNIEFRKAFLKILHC

Chain of 5-hydroxytryptamine receptor 6 (P50406 whole entry): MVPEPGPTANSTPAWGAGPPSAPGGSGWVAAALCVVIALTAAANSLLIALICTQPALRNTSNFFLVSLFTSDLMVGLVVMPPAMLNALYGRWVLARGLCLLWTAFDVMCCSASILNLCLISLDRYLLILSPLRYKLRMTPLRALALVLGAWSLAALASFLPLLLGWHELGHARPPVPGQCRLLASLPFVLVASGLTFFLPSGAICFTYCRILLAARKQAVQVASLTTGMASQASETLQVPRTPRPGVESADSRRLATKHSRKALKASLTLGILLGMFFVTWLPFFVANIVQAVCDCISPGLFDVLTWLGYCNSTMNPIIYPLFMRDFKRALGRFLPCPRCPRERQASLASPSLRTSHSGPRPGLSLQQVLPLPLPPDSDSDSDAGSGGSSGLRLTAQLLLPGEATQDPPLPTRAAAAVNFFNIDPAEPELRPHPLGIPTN
Chain of 5-hydroxytryptamine receptor 7 (P34969 whole entry): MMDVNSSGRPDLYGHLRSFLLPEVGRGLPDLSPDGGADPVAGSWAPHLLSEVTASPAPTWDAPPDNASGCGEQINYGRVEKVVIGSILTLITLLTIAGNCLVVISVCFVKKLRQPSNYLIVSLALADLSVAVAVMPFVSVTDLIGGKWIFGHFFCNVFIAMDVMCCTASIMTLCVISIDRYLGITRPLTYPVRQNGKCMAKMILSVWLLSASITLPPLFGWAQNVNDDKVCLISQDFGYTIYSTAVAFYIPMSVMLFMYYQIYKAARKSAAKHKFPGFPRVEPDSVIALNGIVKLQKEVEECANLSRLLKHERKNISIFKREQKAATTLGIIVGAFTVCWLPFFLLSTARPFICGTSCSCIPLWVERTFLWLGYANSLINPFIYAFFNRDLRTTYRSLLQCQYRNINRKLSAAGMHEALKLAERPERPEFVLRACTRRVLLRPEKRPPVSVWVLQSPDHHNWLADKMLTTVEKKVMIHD

| Structure (SMILES) | Ki [1] | other results |
| --- | --- | --- |
| CC(C)c1ccccc1OCCN1CC[C@H](NS(=O)(=O)c2ccc(Cl)s2)C1 |  | Ki [2]: 89 nM; Ki [3]: 537 nM; Ki (D(2) dopamine receptor): 25 nM |
| O=S(=O)(N[C@@H]1CCN(CCOc2ccccc2-c2ccccc2)C1)c1ccc(Cl)s1 |  | Ki [2]: 75 nM; Ki [3]: 202 nM; Ki (D(2) dopamine receptor): 39 nM |
| CCOc1ccccc1C(=O)NCC1CCN(CCOc2ccccc2SC)CC1 | 1190 nM |  |
| CC(C)(C)c1ccccc1OCCN1CCC(NC(=O)c2cccc(F)c2)CC1 | 1670 nM |  |
| O=S(=O)(NC1CCN(CCOc2ccccc2)C1)c1ccc(Cl)s1 (configuration not stated) |  | Ki [2]: 65 nM; Ki [3]: 957 nM; Ki (D(2) dopamine receptor): 318 nM |
| CCOc1ccccc1C(=O)NC1CCN(CCOc2cccc(-c3ccccc3)c2)C1 (configuration not stated) | 1100 nM |  |
| O=C(NC1CCN(CCSc2ccccc2-c2ccccc2)CC1)c1ccc2ccccc2n1 | 865 nM |  |
| O=C(NC1CCN(CCOc2cc(Cl)ccc2Cl)CC1)c1ccc2ccccc2n1 | 873 nM |  |
| Cc1ccccc1C(=O)NCC1CCN(CCOc2cccc(-c3ccccc3)c2)CC1 | 2670 nM |  |
| O=C(NC1CCN(CCSc2cccc(Cl)c2Cl)C1)c1ccc2ccccc2n1 (configuration not stated) | 1110 nM |  |
| O=S(=O)(NC1CCN(CCOc2cccc(Cl)c2Cl)C1)c1ccc(Cl)s1 (configuration not stated) |  | Ki [2]: 28 nM; Ki [3]: 91 nM; Ki (D(2) dopamine receptor): 67 nM |
| O=C(NC1CCN(CCOc2cccc3c2CCCC3)C1)c1cccc(F)c1 (configuration not stated) | 2220 nM |  |
| O=S(=O)(N[C@H]1CCN(CCOc2ccccc2-c2ccccc2)C1)c1ccc(Cl)s1 |  | Ki [2]: 147 nM; Ki [3]: 551 nM; Ki (D(2) dopamine receptor): 8 nM |
| O=S(=O)(NC1CCN(CCOc2cc(Cl)ccc2Cl)C1)c1ccc(Cl)s1 (configuration not stated) |  | Ki [2]: 717 nM; Ki [3]: 225 nM; Ki (D(2) dopamine receptor): 78 nM |
| CCOc1ccccc1C(=O)NC1CCN(CCOc2cccc(NC(C)=O)c2)C1 (configuration not stated) | 3370 nM |  |
| CSc1ccccc1OCCN1CCC(NC(=O)c2cccs2)CC1 | 1140 nM |  |
| Cc1ccccc1C(=O)NCC1CCN(CCOc2ccccc2C(C)(C)C)CC1 | 1500 nM |  |

The next lines start with results.

| Ki [1] | Structure (SMILES) | other results |
| --- | --- | --- |
| 161 nM | O=C(NC1CCN(CCOc2cccc(Cl)c2Cl)C1)c1ccc2c(c1)OCCO2 (configuration not stated) |  |
| 5 nM | O=S(=O)(NC1CCN(CCOc2ccccc2-c2ccccc2)C1)c1ccc(F)cc1 (configuration not stated) |  |
| 311 nM | CCOc1ccccc1C(=O)NC1CCN(CCOc2ccccc2C(C)C)CC1 |  |
| 204 nM | CCOc1ccccc1C(=O)NC1CCN(CCOc2ccccc2C(C)C)C1 (configuration not stated) |  |
| 409 nM | Cc1ccccc1C(=O)NCC1CCN(CCOc2cccc3c2CCCC3)CC1 |  |
| 27 nM | COc1ccc(OC)c(S(=O)(=O)NCC2CCN(CCOc3ccccc3C(C)C)CC2)c1 |  |
| 59 nM | Cc1ccccc1C(=O)NC1CCN(CCOc2ccccc2-c2ccccc2)C1 (configuration not stated) |  |
| 391 nM | O=C(NC1CCN(CCOc2ccccc2-c2ccccc2)CC1)c1cccc(F)c1 |  |
| 815 nM | Cc1ccccc1C(=O)NC1CCN(CCSc2cccc(Cl)c2Cl)CC1 |  |
| 12 nM | O=S(=O)(NC1CCN(CCOc2ccccc2-c2ccccc2)CC1)c1ccc(Cl)s1 |  |
| 276 nM | O=C(NC1CCN(CCOc2ccccc2-c2ccccc2)CC1)c1cccs1 |  |
| 85 nM | CCOc1ccccc1C(=O)NC1CCN(CCOc2ccccc2-c2ccccc2)C1 (configuration not stated) |  |
| 17 nM | CSc1ccccc1OCCN1CCC(NS(=O)(=O)c2ccc(Cl)s2)CC1 |  |
| 3.2 nM | O=S(=O)(c1ccc2cc[nH]c2c1)N1CCC[C@@H]1CCN1CCC(Oc2ccc(Cl)cc2)CC1 | Ki [2]: 250 nM |
| 329 nM | CCOc1ccccc1C(=O)NC1CCN(CCSc2ccccc2-c2ccccc2)CC1 |  |
| 93 nM | O=S(=O)(NC1CCN(CCSc2ccccc2-c2ccccc2)CC1)c1ccc(F)c(F)c1 |  |
| 427 nM | Cc1ccccc1C(=O)NC1CCN(CCSc2cccc(Cl)c2Cl)C1 (configuration not stated) |  |
| 407 nM | CC(C)c1ccccc1OCCN1CCC(CNC(=O)c2cccs2)CC1 |  |
| 709 nM | O=C(NC1CCN(CCOc2cccc(-c3ccccc3)c2)C1)c1cccc(F)c1 (configuration not stated) |  |
| 415 nM | O=C(NCC1CCN(CCOc2cc(Cl)ccc2Cl)CC1)c1cccc(F)c1 |  |
| 334 nM | O=C(NCC1CCN(CCOc2ccccc2-c2ccccc2)CC1)c1ccc2ccccc2n1 |  |
| 97 nM | O=S(=O)(NC1CCN(CCOc2cc(Cl)ccc2Cl)C1)c1ccc(F)c(F)c1 (configuration not stated) |  |

From ChEMBL document CHEMBL2157986, “The multiobjective based design, synthesis and evaluation of the arylsulfonamide/amide derivatives of aryloxyethyl- and arylthioethyl- piperidines and pyrrolidines as a novel class of potent 5-HT₇ receptor antagonists” (Eur J Med Chem, 2012)
